Reference: ChEMBL document CHEMBL1141859, “Synthesis and antimicrobial activity of 5-hydroxymethyl- 8-methyl-2-(N-arylimino)-pyrano[2,3-c]pyridine-3-(N-aryl)-carboxamides” (2005)
Converted amounts (≈) assume the structure as drawn.

Columns and labels:
Assay type in all cases: functional
Pseudomonas aeruginosa = experiment: Antibacterial activity against Pseudomonas aeruginosa
In short: (§1)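 Twofold serial broth dilution in tubes, triplicate. Ten tubes of seeded broth (2 mL each); compound added as a 1 mg/mL DMF solution to the first tube, then serially transferred. Bacteria inoculated at 2×10^5 cfu/mL and incubated at 37 °C for 18–24 h. MIC (µg/mL) read visually. DMF solvent, positive growth and standard drug controls run alongside.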

Escherichia coli = experiment: Antibacterial activity against Escherichia coli; in short: as §1
Candida albicans = experiment: Antifungal activity against Candida albicans
In short: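 For Candida albicans: broth double-dilution in tubes, run in triplicate. Compound added as a 1 mg/mL DMF solution to the first of ten seeded-broth tubes (2 mL), then serially diluted by transfer. Fungal inoculum 5×10^5 cfu/mL; incubation at 30 °C for 48 h. MIC (µg/mL) by visual reading. Controls were DMF solvent, positive growth and standard drug.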

Proteus vulgaris = experiment: Antibacterial activity against Proteus vulgaris; in short: as §1
Staphylococcus aureus = experiment: Antibacterial activity against Staphylococcus aureus; in short: as §1

| Structure (SMILES) | MIC (Pseudomonas aeruginosa) | MIC (Escherichia coli) | MIC (Candida albicans) | MIC (Proteus vulgaris) | MIC (Staphylococcus aureus) |
| --- | --- | --- | --- | --- | --- |
| COc1ccc(NC(=O)c2cc3c(CO)cnc(C)c3o/c2=N\c2ccc(Cl)c(Cl)c2)c(OC)c1 | 50 µg/mL (≈ 97.2 µM) | 50 µg/mL (≈ 97.2 µM) | 50 µg/mL (≈ 97.2 µM) | 50 µg/mL (≈ 97.2 µM) | 50 µg/mL (≈ 97.2 µM) |
| CCOc1ccc(/N=c2\oc3c(C)ncc(CO)c3cc2C(=O)Nc2cccc(C)c2)cc1 | 25 µg/mL (≈ 56.4 µM) | 50 µg/mL (≈ 113 µM) | 50 µg/mL (≈ 113 µM) | 50 µg/mL (≈ 113 µM) | 50 µg/mL (≈ 113 µM) |
| COc1ccc(NC(=O)c2cc3c(CO)cnc(C)c3o/c2=N\c2ccc(OC)c(OC)c2)c(OC)c1 | 50 µg/mL (≈ 98.9 µM) | 50 µg/mL (≈ 98.9 µM) | 50 µg/mL (≈ 98.9 µM) | 50 µg/mL (≈ 98.9 µM) | 25 µg/mL (≈ 49.5 µM) |
| Cc1ccc(NC(=O)c2cc3c(CO)cnc(C)c3o/c2=N\c2ccc(Br)cc2)cc1 | 50 µg/mL (≈ 105 µM) | 50 µg/mL (≈ 105 µM) | 25 µg/mL (≈ 52.3 µM) | 50 µg/mL (≈ 105 µM) | 25 µg/mL (≈ 52.3 µM) |
| Cc1ccc(NC(=O)c2cc3c(CO)cnc(C)c3o/c2=N\c2cccc(Cl)c2)cc1 | 50 µg/mL (≈ 115 µM) | 50 µg/mL (≈ 115 µM) | 25 µg/mL (≈ 57.6 µM) | 50 µg/mL (≈ 115 µM) | 50 µg/mL (≈ 115 µM) |
| COc1ccc(/N=c2\oc3c(C)ncc(CO)c3cc2C(=O)Nc2cccc(C)c2)cc1OC | 100 µg/mL (≈ 218 µM) | 50 µg/mL (≈ 109 µM) | 50 µg/mL (≈ 109 µM) | 100 µg/mL (≈ 218 µM) | 50 µg/mL (≈ 109 µM) |
| Cc1ccc(/N=c2\oc3c(C)ncc(CO)c3cc2C(=O)Nc2cccc(C)c2)cc1 | 50 µg/mL (≈ 121 µM) | 50 µg/mL (≈ 121 µM) | 50 µg/mL (≈ 121 µM) | 50 µg/mL (≈ 121 µM) | 50 µg/mL (≈ 121 µM) |
| COc1cccc(/N=c2\oc3c(C)ncc(CO)c3cc2C(=O)Nc2ccc(C)cc2)c1 | 50 µg/mL (≈ 116 µM) | 25 µg/mL (≈ 58.2 µM) | 50 µg/mL (≈ 116 µM) | 100 µg/mL (≈ 233 µM) | 50 µg/mL (≈ 116 µM) |
| Cc1ccc(NC(=O)c2cc3c(CO)cnc(C)c3o/c2=N\c2ccccc2I)cc1 | 50 µg/mL (≈ 95.2 µM) | 50 µg/mL (≈ 95.2 µM) | 50 µg/mL (≈ 95.2 µM) | 100 µg/mL (≈ 190 µM) | 25 µg/mL (≈ 47.6 µM) |
| Cc1cccc(NC(=O)c2cc3c(CO)cnc(C)c3o/c2=N\c2ccc(C)c(C)c2)c1 | 12.5 µg/mL (≈ 29.2 µM) | 25 µg/mL (≈ 58.5 µM) | 12.5 µg/mL (≈ 29.2 µM) | 50 µg/mL (≈ 117 µM) | 50 µg/mL (≈ 117 µM) |
| CCOC(=O)c1ccc(/N=c2\oc3c(C)ncc(CO)c3cc2C(=O)Nc2ccccc2)cc1 | 50 µg/mL (≈ 109 µM) | 50 µg/mL (≈ 109 µM) | 50 µg/mL (≈ 109 µM) | 50 µg/mL (≈ 109 µM) | 50 µg/mL (≈ 109 µM) |
| Cc1cccc(NC(=O)c2cc3c(CO)cnc(C)c3o/c2=N\c2cccc(Cl)c2)c1 | 50 µg/mL (≈ 115 µM) | 50 µg/mL (≈ 115 µM) | 50 µg/mL (≈ 115 µM) | 100 µg/mL (≈ 230 µM) | 100 µg/mL (≈ 230 µM) |
| CCc1ccccc1/N=c1\oc2c(C)ncc(CO)c2cc1C(=O)Nc1ccc(C)cc1 | 50 µg/mL (≈ 117 µM) | 50 µg/mL (≈ 117 µM) | 50 µg/mL (≈ 117 µM) | 50 µg/mL (≈ 117 µM) | 50 µg/mL (≈ 117 µM) |
| Cc1cccc(NC(=O)c2cc3c(CO)cnc(C)c3o/c2=N\c2ccccc2)c1 | 25 µg/mL (≈ 62.6 µM) | 50 µg/mL (≈ 125 µM) | 12.5 µg/mL (≈ 31.3 µM) | 50 µg/mL (≈ 125 µM) | 100 µg/mL (≈ 250 µM) |
| Cc1ccc2nc(-c3ccc(/N=c4\oc5c(C)ncc(CO)c5cc4C(=O)Nc4ccccc4)cc3)sc2c1 | 100 µg/mL (≈ 188 µM) | 25 µg/mL (≈ 46.9 µM) | 50 µg/mL (≈ 93.9 µM) | 50 µg/mL (≈ 93.9 µM) | 100 µg/mL (≈ 188 µM) |
| COc1ccccc1/N=c1\oc2c(C)ncc(CO)c2cc1C(=O)Nc1ccc(C)cc1 | 50 µg/mL (≈ 116 µM) | 50 µg/mL (≈ 116 µM) | 25 µg/mL (≈ 58.2 µM) | 100 µg/mL (≈ 233 µM) | 100 µg/mL (≈ 233 µM) |
| Cc1ccc(/N=c2\oc3c(C)ncc(CO)c3cc2C(=O)Nc2ccccc2C)cc1C | 25 µg/mL (≈ 58.5 µM) | 50 µg/mL (≈ 117 µM) | 100 µg/mL (≈ 234 µM) | 50 µg/mL (≈ 117 µM) | 100 µg/mL (≈ 234 µM) |
| Cc1ccc(NC(=O)c2cc3c(CO)cnc(C)c3o/c2=N\c2ccc(Oc3ccccc3)cc2)cc1 | 50 µg/mL (≈ 102 µM) | 50 µg/mL (≈ 102 µM) | 12.5 µg/mL (≈ 25.4 µM) | 50 µg/mL (≈ 102 µM) | 50 µg/mL (≈ 102 µM) |

| Structure (SMILES) | MIC (Pseudomonas aeruginosa) | MIC (Escherichia coli) | MIC (Candida albicans) | MIC (Proteus vulgaris) | MIC (Staphylococcus aureus) |
| --- | --- | --- | --- | --- | --- |
| Cc1ncc(CO)c2cc(C(=O)Nc3ccccc3)/c(=N/c3ccccc3)oc12 | 50 µg/mL (≈ 130 µM) | 25 µg/mL (≈ 64.9 µM) | 50 µg/mL (≈ 130 µM) | 50 µg/mL (≈ 130 µM) | 50 µg/mL (≈ 130 µM) |
| COc1ccc(NC(=O)c2cc3c(CO)cnc(C)c3o/c2=N\c2ccc(Cl)c(Cl)c2)cc1 | 25 µg/mL (≈ 51.6 µM) | 25 µg/mL (≈ 51.6 µM) | 12.5 µg/mL (≈ 25.8 µM) | 25 µg/mL (≈ 51.6 µM) | 12.5 µg/mL (≈ 25.8 µM) |
| COc1cc(NC(=O)c2cc3c(CO)cnc(C)c3o/c2=N\c2ccc(C(N)=O)cc2)cc(OC)c1 | 50 µg/mL (≈ 102 µM) | 50 µg/mL (≈ 102 µM) | 25 µg/mL (≈ 51.2 µM) | 50 µg/mL (≈ 102 µM) | 50 µg/mL (≈ 102 µM) |
| Cc1ncc(CO)c2cc(C(=O)Nc3ccccc3)/c(=N/c3ccc(Oc4ccccc4)cc3)oc12 | 50 µg/mL (≈ 105 µM) | 25 µg/mL (≈ 52.4 µM) | 50 µg/mL (≈ 105 µM) | 50 µg/mL (≈ 105 µM) | 50 µg/mL (≈ 105 µM) |
| Cc1ncc(CO)c2cc(C(=O)Nc3ccccc3F)/c(=N/c3ccc(C(F)(F)F)cc3)oc12 | 50 µg/mL (≈ 106 µM) | 50 µg/mL (≈ 106 µM) | 25 µg/mL (≈ 53 µM) | 100 µg/mL (≈ 212 µM) | 50 µg/mL (≈ 106 µM) |
| CCc1ccc(NC(=O)c2cc3c(CO)cnc(C)c3o/c2=N\c2ccc3c(c2)OCO3)cc1 | 50 µg/mL (≈ 109 µM) | 50 µg/mL (≈ 109 µM) | 12.5 µg/mL (≈ 27.3 µM) | 50 µg/mL (≈ 109 µM) | 100 µg/mL (≈ 219 µM) |
| Cc1ncc(CO)c2cc(C(=O)Nc3ccccc3)/c(=N/c3ccc4c(c3)OCO4)oc12 | 50 µg/mL (≈ 116 µM) | 25 µg/mL (≈ 58.2 µM) | 50 µg/mL (≈ 116 µM) | 50 µg/mL (≈ 116 µM) | 50 µg/mL (≈ 116 µM) |
| Cc1cc(C)cc(/N=c2\oc3c(C)ncc(CO)c3cc2C(=O)Nc2ccccc2C)c1 | 50 µg/mL (≈ 117 µM) | 100 µg/mL (≈ 234 µM) | 100 µg/mL (≈ 234 µM) | 100 µg/mL (≈ 234 µM) | 100 µg/mL (≈ 234 µM) |
| CCc1cccc(/N=c2\oc3c(C)ncc(CO)c3cc2C(=O)Nc2ccccc2)c1 | 100 µg/mL (≈ 242 µM) | 100 µg/mL (≈ 242 µM) | 100 µg/mL (≈ 242 µM) | 100 µg/mL (≈ 242 µM) | 100 µg/mL (≈ 242 µM) |
| Cc1cccc(/N=c2\oc3c(C)ncc(CO)c3cc2C(=O)Nc2ccccc2C)c1 | 50 µg/mL (≈ 121 µM) | 50 µg/mL (≈ 121 µM) | 12.5 µg/mL (≈ 30.2 µM) | 25 µg/mL (≈ 60.5 µM) | 100 µg/mL (≈ 242 µM) |
| CCc1ccc(/N=c2\oc3c(C)ncc(CO)c3cc2C(=O)Nc2ccccc2)cc1 | 50 µg/mL (≈ 121 µM) | 50 µg/mL (≈ 121 µM) | 50 µg/mL (≈ 121 µM) | 50 µg/mL (≈ 121 µM) | 50 µg/mL (≈ 121 µM) |
| COc1cc(/N=c2\oc3c(C)ncc(CO)c3cc2C(=O)Nc2cccc(C)c2)cc(OC)c1 | 50 µg/mL (≈ 109 µM) | 100 µg/mL (≈ 218 µM) | 12.5 µg/mL (≈ 27.2 µM) | 100 µg/mL (≈ 218 µM) | 25 µg/mL (≈ 54.4 µM) |
| COc1ccc(/N=c2\oc3c(C)ncc(CO)c3cc2C(=O)Nc2cccc(C)c2)c(OC)c1 | 25 µg/mL (≈ 54.4 µM) | 50 µg/mL (≈ 109 µM) | 50 µg/mL (≈ 109 µM) | 50 µg/mL (≈ 109 µM) | 50 µg/mL (≈ 109 µM) |
| Cc1cccc(/N=c2\oc3c(C)ncc(CO)c3cc2C(=O)Nc2ccccc2)c1 | 100 µg/mL (≈ 250 µM) | 100 µg/mL (≈ 250 µM) | 100 µg/mL (≈ 250 µM) | 100 µg/mL (≈ 250 µM) | 100 µg/mL (≈ 250 µM) |
| Cc1ccc(NC(=O)c2cc3c(CO)cnc(C)c3o/c2=N\c2ccc(Cl)c(Cl)c2)cc1 | 50 µg/mL (≈ 107 µM) | 100 µg/mL (≈ 214 µM) | 25 µg/mL (≈ 53.4 µM) | 50 µg/mL (≈ 107 µM) | 100 µg/mL (≈ 214 µM) |
| COc1cc(/N=c2\oc3c(C)ncc(CO)c3cc2C(=O)Nc2ccccc2)cc(OC)c1 | 25 µg/mL (≈ 56.1 µM) | 50 µg/mL (≈ 112 µM) | 100 µg/mL (≈ 224 µM) | 50 µg/mL (≈ 112 µM) | 50 µg/mL (≈ 112 µM) |
| O=C(O)c1cn(C2CC2)c2cc(N3CCNCC3)c(F)cc2c1=O [CIPROFLOXACIN] | – | 25 µg/mL (≈ 75.4 µM) | – | 12.5 µg/mL (≈ 37.7 µM) | – |
| OC(Cn1cncn1)(Cn1cncn1)c1ccc(F)cc1F [FLUCONAZOLE] | – | – | 50 µg/mL (≈ 163 µM) | – | – |
